Published values of several laboratories.
Each line is one published result; the experiments were not run side by side.
YES1: Tyrosine-protein kinase Yes (YES1, Homo sapiens, UniProt P07947)

Compound | target | assay | conditions | endpoint | result
CCCCNc1ncc2c(-c3ccc(F)cc3)nn(C[C@H]3CC[C@H](N)CC3)c2n1 | YES1 | target engagement in cells, inhibitor, chemoproteomics | 20 mM | inhibition | 92.8%
CC(C)(C)c1nc(-c2cccc(NS(=O)(=O)c3c(F)cccc3F)c2F)c(-c2ccnc(N)n2)s1 | YES1 | enzyme activity, inhibitor, radiometric | 1 µM | remaining activity | 105%
CN(c1ncccc1CNc1nc(Nc2ccc3c(c2)CC(=O)N3)ncc1C(F)(F)F)S(C)(=O)=O | YES1 | enzyme activity, inhibitor | 1 µM | inhibition | 51.6%
COc1cccc2c(NCc3ccccc3)nc(-n3c(N)nc4ccccc43)nc12 | YES1 | target engagement in cells, inhibitor, chemoproteomics | 20 mM | inhibition | -2.4%
C[C@@H]1CN(c2cc(-c3n[nH]c4ccc(OC5(C)CC5)cc34)ncn2)C[C@H](C)O1 | YES1 | cell-free assay, competition with immobilised ligand | 0.1 µM | remaining binding | 80%
Nc1nc(Nc2ccccc2)sc1C(=O)c1c(F)cccc1F | YES1 | enzyme activity, inhibitor | 10 µM | remaining activity | 26%
FC(F)(F)Oc1cccc(-c2cnc3ccc(-c4ccncc4)nn23)c1 | YES1 | enzyme activity, inhibitor, radiometric | 5 µM | activity vs control | 77%
Cc1noc([C@H]2C[C@@H](c3ccc(C(F)(F)F)cc3)CN(C(=O)N3CCS(=O)(=O)C3)C2)n1 | YES1 | cell-free assay, competition with immobilised ligand | 1 µM | remaining binding | 100%
CN1CC(Oc2cnc(C#N)cc2-c2ccn3nc(NC(=O)C4CC4)cc3c2)C1 | YES1 | enzyme activity, inhibitor | 1 µM | inhibition | 86%
O=C1NC(=O)c2cc(Nc3ccc(F)cc3)c(Nc3ccc(F)cc3)cc21 | YES1 | cell-free assay | 0.5 µM | remaining signal | 86.6%
COc1cc2ncnc(Nc3ccc(Oc4ccccc4)cc3C)c2cc1OC | YES1 | enzyme activity, inhibitor | 1 µM | inhibition | 99%
FC(F)c1nc2ccccc2n1-c1nc(N2CCOCC2)nc(N2CCOCC2)n1 | YES1 | enzyme activity, inhibitor | 10 µM | remaining activity | 72%
CN(C)C(=O)Cn1cc(-c2nc(C3(c4ccc(-c5cnc(N)nc5)cc4)CC3)no2)cn1 | YES1 | cell-free assay, competition with immobilised ligand | 1 µM | remaining binding | 87%
CCN(CC)CCNC(=O)c1c(C)[nH]c(/C=C2\C(=O)Nc3ccc(F)cc32)c1C | YES1 | enzyme activity, inhibitor | 0.3 µM | inhibition | 69%
CS(=O)(=O)NCC[C@H](NC(=O)c1cncc2c1cnn2-c1ccc(F)cc1)c1ccnc(S(C)(=O)=O)c1 | YES1 | cell-free assay, competition with immobilised ligand | 1 µM | remaining binding | 100%
Cn1c(=O)n(-c2ccc(C(C)(C)C#N)cc2)c2c3cc(-c4cnc5ccccc5c4)ccc3ncc21 | YES1 | enzyme activity, inhibitor | 10 µM | remaining activity | 69%
O=c1cc(-c2cccc3c2Sc2ccccc2S3)oc(N2CCOCC2)c1 | YES1 | enzyme activity, inhibitor | 0.5 µM | remaining activity | 89.4%
Cc1ccc(NC(=O)c2ccc(C)c(C(F)(F)F)c2)cc1C#Cc1nn(C2CCC(O)CC2)c2ncnc(N)c12 (stereo not drawn) | YES1 | cell-free assay | 10 µM | remaining signal | 0%
O=C(Nc1cnn(-c2csc(C(=O)NC3COC3)c2)c1)Nc1ccccc1Cl | YES1 | enzyme activity, inhibitor | 5 µM | remaining activity | 96.5%
CC/C(=N\NC(=O)NCc1cccc(O)c1)c1ccc(O)c(C)c1O | Tyrosine-protein kinase Yes (YES1, Homo sapiens, UniProt P07947, T348I) | enzyme activity, inhibitor | 0.1 µM | inhibition | 6.2%
O=C(O)[C@@H]1[C@@H](Cn2nnc3ccccc3c2=O)CC[C@H]1C(=O)c1ccc(OCCC2CCOCC2)cc1 | YES1 | cell-free assay, competition with immobilised ligand | 1 µM | remaining binding | 100%
COc1cc(Nc2cnc(C#N)c(O[C@H](C)CN(C)C)n2)ncc1-c1cnn(C)c1 | YES1 | enzyme activity, inhibitor, radiometric | 1 µM | remaining activity | 93%
COc1cc(/C=C/C(=O)CC(=O)/C=C/c2ccc(O)c(OC)c2)ccc1O | YES1 | enzyme activity, inhibitor | 1 µM | activity vs control | 62%
CNC(=O)c1cc(Oc2ccc(NC(=O)Nc3ccc(Cl)c(C(F)(F)F)c3)cc2)ccn1 | YES1 | cell-free assay | 0.5 µM | remaining signal | 82.8%
C[C@@H](c1cccc(C#N)c1)n1cc(Cl)cc(C(N)=O)c1=N | YES1 | cell-free assay, competition with immobilised ligand | 1 µM | remaining binding | 93%
COc1cc(Cl)c(C(=O)N[C@@H](CN[C@H]2CC[C@@H](N)CC2)Cc2ccc(C#N)cc2)cc1-c1ccc(CN[C@H](C)c2ccc(C)cc2)o1 | YES1 | enzyme activity, inhibitor | 1 µM | remaining activity | 62%
N#CC1(c2ccccn2)CCN(Cc2cc(C(=O)N3CCCC3)c(=O)n3ccccc23)CC1 | YES1 | cell-free assay, competition with immobilised ligand | 1 µM | remaining binding | 84%
Cc1cnc(NC2CCOCC2)nc1-n1cnc(C(=O)NC(CN)c2cc(F)cc(Cl)c2)c1 (stereo not drawn) | YES1 | enzyme activity, inhibitor, radiometric | 1 µM | remaining activity | 97%
COCCOc1nc(-c2ccc(Cl)nc2)nc2c1CN(C(=O)c1ncn3ccccc13)CC2 | YES1 | cell-free assay, competition with immobilised ligand | 0.1 µM | remaining binding | 100%
Nc1nc(NC2CCCCC2)sc1C(=O)c1ccccc1 | YES1 | enzyme activity, inhibitor | 10 µM | remaining activity | 114%
